A short description of data set [1]: In vivo pharmacokinetic studies. On the set-up: species or system Sprague-Dawley rats.
In the next data set the test system is MCF-7/HER2 cells. In words: In vitro cytotoxicity, MTT assay. The class given is cell-based. Particulars: Homo sapiens, MCF7, 48 h, read-out: IC50 (ng/mL) Free Drug. In a few lines: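 MCF-7/HER2 cells grown in DMEM/F12 with 10% FBS and 1% penicillin/streptomycin/amphotericin B at 37 °C, 5% CO2. Seeded at 1×10^4 cells/well for 24 h, then exposed to test compounds (free or nanocarrier forms) at 1~500 ng/mL. Methods give a 48 h exposure; the figure legend gives 72 h. Then 0.5 mg/mL MTT for 3 h, formazan dissolved in DMSO, absorbance read at 550 nm.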
On the technique in general: Tetrazolium assays rely on reduction of a dye to a coloured formazan, in cell work by metabolically active cells.

Data set [2] can be described thus: In vivo biodistribution studies in MCF-7/HER2 tumor-bearing mice. Particulars: 8 h after administration; liver and kidneys. The arrangement: species or system nude mice.
A short description of another data set: Biosafety examination. The class given is in vivo, nude mice. Particulars: after the Q3D×4 regimen. In a few lines: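 Organs and tumors came from the MCF-7/HER2 xenograft nude-mouse study (IV dosing every 3 days ×4). Tail morphology was examined on day 24. On day 28 after administration, tissues were fixed in 4% paraformaldehyde. Heart, liver, spleen, lungs and kidneys were H&E-stained and scored for inflammatory cell infiltration.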

The conditions of data set [3]: cited from earlier work.
The conditions of data set [4]: cited from earlier work. This is another data set of the same source.
The nature of data set [5]: In vitro release of docetaxel and pictilisib. The class given is physicochemical. To be noted: after 12 h.
The next data set concerns MCF-7/HER2 tumors. In words: In vivo tumor inhibition studies. On the set-up: species or system nude mice. Particulars: day 24, compared with the PBS group; IV Q3D×4. An outline of the steps: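 Female nude mice (7 weeks) injected s.c. in the right thigh with 1×10^6 MCF-7/HER2 cells, plus 20 μg estradiol valerate in sesame oil s.c. in the neck. At ~100 mm3, mice were randomized to 10 groups (n=4, saline control). They received IV tail-vein doses equivalent to 5 mg/kg taxane and/or 2.5 mg/kg PI3K inhibitor every 3 days ×4. Volume (L×W²/2) and body weight were recorded every 3 days. Tumors were excised and weighed on day 24.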

Where [6] appears, read: female, Sprague-Dawley, rat, plasma, iv, 5 mg/kg.
The mark [7] stands for this setting: female, Sprague-Dawley, rat, plasma, iv, 2.5 mg/kg.

In brackets after ≈: the same amount, converted by molar mass.

As a reminder, the AUC(0-inf) is total exposure, with the tail of the curve extrapolated. A low value points to low exposure. One may read the AUC(0-t) as exposure summed from dosing to a finite time, without extrapolation to infinity. A word on the Vd: it is the apparent volume that relates the amount in the body to the concentration in plasma or blood. The low end stands for confinement near the circulation, the high end for extensive tissue distribution. Usually clearance stands for the volume of plasma or blood freed of the substance per unit of time. For orientation: half-life means the time in which the quantity being followed falls by half. Take `CC(=O)O[C@@]12CO[C@@H]1C[C@H](O)[C@@]1(C)C(=O)[C@H](O)C3=C(C)[C@@H](OC(=O)[C@H](O)[C@@H](NC(=O)OC(C)(C)C)c4ccccc4)C[C@@](O)([C@@H](OC(=O)c4ccccc4)[C@H]21)C3(C)C` [DTX, docetaxel]: in data set [1] (setting [6]), the area under the curve AUC(0-inf) was determined as 524 ± 37 ng·h/mL, the area under the curve AUC(0-t) was 487 ± 37 ng·h/mL, the Vd came out at 73.4 ± 5.22 L/kg and the clearance was 160 mL/min/kg. In addition, the half-life in data set [1] (setting [6]) was 5.32 ± 0.24 h. Also, the “Relative bioavailability (%) of DTX” value in data set [1] (relative to Free DTX, IV 5 mg/kg BW DTX, rats) came to 100%. For the same molecule, the IC50 with MCF-7/HER2 cells came out at 12.5 ± 2.69 ng/mL (≈ 0.0155 µM). In addition, in data set [2], the “accumulation of DTX in major organs” value is “higher accumulation in the liver and kidneys”. Further, in the data set “Biosafety examination”, the “liver, H&E staining (inflammatory cell infiltration)” value was “slight liver damage”.
What is called log P is the decadic logarithm of the partition coefficient of the neutral form, usually between octanol and water. The pKa is the pH at which an ionisable group is half protonated. As for `CS(=O)(=O)N1CCN(Cc2cc3nc(-c4cccc5[nH]ncc45)nc(N4CCOCC4)c3s2)CC1` [PIC, pictilisib], in data set [1] (setting [7]), the AUC(0-inf) came to 536 ± 44 ng·h/mL, the AUC(0-t) came to 530 ± 46 ng·h/mL, the distribution volume (Vd) amounted to 19.7 ± 6.27 L/kg and the half-life is 2.92 ± 0.97 h. In addition, the “C0 (μg/mL) of PIC” value in data set [1] (pictilisib in plasma, IV 2.5 mg/kg BW PIC, rats, n=3, listed as Free PIC, 2.5 mg/kg) is 0.691 ± 0.115 µg/mL. Also, the IC50 in the data set on MCF-7/HER2 cells came to 86.8 ± 17.6 ng/mL (≈ 0.169 µM). Besides, the lipophilicity (log P) in data set [3] is reported as 1.96. Moreover, the pKa in data set [4] is given as 13.19. Also, the “precipitation in the dialysis bag” value in data set [5] was “precipitation in the free PIC group was observed”. Besides, the “tumor weights / tumor inhibition” value with MCF-7/HER2 tumors was “little antitumor efficacy”.

The record behind these values is article PMC9677924 (International Journal of Nanomedicine, 2022).
